From PubChem
MC4R barr agon – agonists of human melanocortin 4 receptor (MC4R) beta-arrestin; activation, % at 8.9 µM; U2OS MC4R beta-arrestin complementation, luminescence; percent of melanotan II response, DMSO zero; 360,000 tested, 0.98% active;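 active means activation above a per-plate cutoff, the mean activation of sample wells on that plate plus 3 SD, cut at about 8% in these data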
Target sequence (P32245 whole entry, looked up): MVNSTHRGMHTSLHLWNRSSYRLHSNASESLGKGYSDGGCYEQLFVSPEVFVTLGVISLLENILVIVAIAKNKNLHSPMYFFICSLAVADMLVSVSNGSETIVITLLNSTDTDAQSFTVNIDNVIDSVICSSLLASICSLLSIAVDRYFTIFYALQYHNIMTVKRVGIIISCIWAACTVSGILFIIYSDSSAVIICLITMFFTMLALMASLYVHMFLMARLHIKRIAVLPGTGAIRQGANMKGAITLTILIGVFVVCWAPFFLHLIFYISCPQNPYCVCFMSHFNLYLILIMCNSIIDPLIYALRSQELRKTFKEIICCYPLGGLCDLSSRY
sPLA2-III inh – Inhibits HGIII-sPLA2 liposome hydrolysis, primary screen | inhibition, % at 12.2 µM | Q9NZ20 | QFRET BODIPY PC-A2 liposome hydrolysis, fluorescence | 370,000 tested, 0.56% active;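 active means inhibition above mean plus 3 SD of compounds lying within the high and low control bounds, cut at about 19% in these data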;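 further: 0% = median of test compound wells and 100% = no enzyme DMSO wells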
Exocytosis inh – blocks lytic granule exocytosis; TALL-104 LAMP-1 surface exposure, flow cytometry; cells stimulated with thapsigargin and PMA; inhibition, % at 10 µM; 360,000 tested, 0.66% active; AID 651702;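 active means inhibition above about 55%, limit read from the data; inconclusive means no clear call, values can overlap the other calls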
MC4R antag cAMP – blocks human MC4R cAMP signaling; P32245; MC4R-expressing cells, MTII-stimulated cAMP, LANCE TR-FRET; inhibition, % at 6.5 µM; 360,000 tested, 0.48% active; AID 540295;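 active means inhibition above its plate's cutoff, the mean of tested wells on that plate plus 3 SD, cut at about 29% in these data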;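 further: 0% = Melanotan II alone and 100% = Melanotan II plus saturating MCL0020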
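material = U2OS cells stably expressing human melanocortin 4 receptor (MC4R) | also added = Melanotan II challenge | dosing = single nominal compound dose of 6.5 µM | detection = TR-FRET with Eu-cAMP and labeled anti-cAMP, 671 nm | replication = singlicate | timing = compound 30 min, challenge 1 h, detection 1 h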
Bfl-1 A1 inh – inhibitors of the anti-apoptotic protein A1, read as caspase activation | MEF A1-2A-BIM cells, Caspase-Glo 3/7 luminescence, 3 h; percent of clofoctol response, vehicle zero | caspase activation, % (test concentration not listed) | 330,000 tested, 0.066% active;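 active means over half of replicate activation scores above 10%, or exactly half above 10 with the replicate mean above 10; inconclusive means replicate mean below 10 yet half the replicates above 10; inactive means over half of replicates below 10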
NTR1 ag – activates human neurotensin receptor 1. NTR1-U2OS beta-arrestin-GFP spot imaging, agonist mode. activation, % at 20 µM. AID 493036. P30989. 330,000 tested, 0.17% active;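 active means activation at or above 40% of the spot to cytoplasm intensity ratio, with at least 20 cells analyzed; inconclusive means wells under 20 cells, flagged as cytotoxic or low count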;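 further: 0% = DMSO without peptide and 100% = 100 nM NTR1 peptide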
Starred values were filed as active, the others as inactive; ? = inconclusive; . = no result shown. Only some compounds are listed: those with a hit (about 2.5% of all), similar ones and a draw of the others.

SMILES | MC4R barr agon | sPLA2-III inh | Exocytosis inh | MC4R antag cAMP | Bfl-1 A1 inh | NTR1 ag
CC(C)CC(=O)NC(Oc1ccc(Cl)cc1)C(Cl)(Cl)Cl (stereo not drawn) | 8.5* | 4.8 | -2.7 | 11.8 | -0.5 | 1.1
CCN(CC)c1ccc(/C=C/[N+](=O)[O-])cc1 | -1.2 | -1.3 | 70.9* | -16.5 | 2.1 | 30.5
COC(=O)C1=C(c2ccc(OC(F)(F)F)cc2)C[C@@H]2CC[C@H]1N2C(=O)NCc1cc(C)oc1C(F)(F)F | -2.0 | 9.2 | -9.4 | 12.7 | -1.1 | -1.0
CC[n+]1c(/C=C/C=C/c2ccc(N(C)C)cc2)sc2ccccc21 | -4.2 | 37.1* | -23.5 | -4.0 | -0.7 | 10.8
CCCCn1c(C)c(C(=O)O)c2cc(OC)c3ccccc3c21 | -0.3 | -5.5 | 1.0 | -2.0 | 0.6 | 8.2
O=C1NC(=O)N(c2cccc(Cl)c2)C(=O)/C1=C\c1ccc(Sc2nc3ccccc3[nH]2)o1 | -1.9 | 11.3 | 3.0 | 24.2 | -0.3 | -0.3
CCOc1ccc(NC(=O)CCNC(=O)N2C[C@H]3C[C@@H](C2)c2cccc(=O)n2C3)cc1 | 1.1 | -0.5 | 4.3 | 6.8 | -0.7 | -0.5
CCC1C=CC=CC[C@H](C)[C@@H](O)[C@](C)(O)C(=O)[C@@H](C)[C@H](O)[C@@H](C)C(=O)[C@H](C)[C@@H](O)[C@H](C)C=CC(=O)OC2[C@@H](C)C(CC1)OC1(CC[C@@H](C)C(C[C@H](C)O)O1)[C@@H]2C (stereo partly drawn) | . | . | . | . | -0.9 | 22.6
CC(=O)OC1CC(OC2C(O)CC(OC3C(O)CC(OC4CCC5(C)C(CCC6C5CCC5(C)C(C7=CC(=O)OC7)CCC65O)C4)OC3C)OC2C)OC(C)C1OC1OC(CO)C(O)C(O)C1O (stereo not drawn) | 33.0* | -20.4 | 1.5 | -4.7 | . | .
CCCCOc1ccc(CCN)cc1Cl | 8.3* | 3.2 | -2.7 | 5.3 | 0.3 | 0.3
CNC1CCc2cc(OC)c(OC)c(OC)c2-c2ccc(SC)c(=O)cc21 (stereo not drawn) | -1.2 | -0.2 | -2.5 | -33.5 | . | .
COC(=O)C1=C(c2cccc(OCc3ccccc3)c2)C[C@@H]2CC[C@H]1N2C(=O)NCCOc1ccc(OC)cc1 | -2.1 | -14.1 | 8.8 | 9.4 | -0.2 | 2.2
CCC1(Cc2ccccc2)C(=O)NC(=S)N(C)C1=O (stereo not drawn) | -0.5 | 17.1 | 0.6 | 11.5 | . | .
ClCCN1CCSCC1 | -0.8 | 13.0 | -0.6 | 5.4 | . | .
O=C1NC(=O)N(CCc2ccc(F)cc2)C(=O)/C1=C/c1cccs1 | 0.7 | -5.5 | 79.9* | -13.7 | -0.3 | 21.7
Clc1ccc(COC(Cn2ccnc2)c2ccc(Cl)cc2Cl)c(Cl)c1 (stereo not drawn) | -1.6 | -27.0 | 4.1 | 4.5 | 0.4 | 18.9
CC(=O)OC(C)(C)/C=C/C(=O)C(C)(O)C1[C@H](O)C[C@@]2(C)C3CC=C4C(CC[C@@H](O)C4(C)C)[C@]3(CO)C(=O)C[C@]12C (stereo partly drawn) | 1.0 | 2.3 | -28.4 | -4.8 | 11.1* | -1.3
CC(=O)OC1CC[C@]2(C#N)[C@H]3CC[C@]4(C)[C@H](C5C=CC(=O)O5)CCC4(O)C3CCC2(O)C1 (stereo partly drawn) | 14.3* | -0.1 | -12.1 | 14.7 | 1.3 | -0.4
COc1cc(/C=C(/C)[N+](=O)[O-])ccc1OCc1ccccc1Cl | -5.5 | . | 84.7* | 32.1* | ? | 38.9
CCOC(=O)CC1=C(C(=O)OCC)C2(C(=O)Nc3ccccc32)C(C#N)=C(N)O1 (stereo not drawn) | -0.9 | -6.8 | 6.0 | 4.5 | 6.5* | 0.3
CCN1/C(=C\C=C\C2=[N+](CC)c3ccccc3C2(C)C)C(C)(C)c2ccccc21 | -0.7 | . | 85.2* | -10.6 | -2.6 | -4.9
CC(=O)OC(C)(C)/C=C/C(=O)[C@](C)(O)[C@H]1[C@H](O)C[C@@]2(C)[C@@H]3CC=C4[C@H](C[C@H](O)C(=O)C4(C)C)[C@]3(C)C(=O)C[C@]12C | -0.5 | . | 3.1 | -15.4 | . | .
Brc1csc(N2CCNCC2)n1 | . | 11.7 | . | . | . | .
O=C1NC(=O)N(CCC2=CCCCC2)C(=O)/C1=C\c1cccs1 | 1.0 | 6.1 | 5.3 | 11.5 | 0.1 | -0.7
Oc1ccccc1-[n+]1c(-c2ccccc2)cc(-c2ccccc2)c(O)c1-c1ccccc1 | 2.5 | -29.0 | 74.4* | 10.6 | 0.4 | 0.5
CC(C)NC1(c2ccccc2)CCCCC1 | . | 0.0 | . | . | . | .
